Results taken from ChEMBL document CHEMBL1155208 (Eur J Med Chem, 2009).

Columns and labels:
[1] = test system: Rattus norvegicus; test: Acute toxicity in po dosed rat assessed as death after 1 week; type: organism-based; conditions: in vivo, 168 h
In short: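 Rats fasted 16 h, six per group, given various oral doses; deaths recorded daily over 1 week of observation after treatment.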

[2] = test system: Rattus norvegicus; test: Effect on scopolamine-induced memory loss and learning impairment in Wistar rat assessed as transfer latency at 0.1 mg/kg, ip after 30 mins by elevated plus maze test; type: functional; parameters: unit not given beside the values; conditions: route intraperitoneal
In short: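 Male Wistar rats on an elevated plus maze. Scopolamine 0.4 mg/kg ip; test compound 0.1 mg/kg ip given together with scopolamine 30 min before exploration; controls received distilled water. On day 1 each rat explored the maze for 90 s. Transfer latency was measured on day 1 (TL1, learning) and on day 2 in the same animals (TL2, memory), and the average was reported.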

[3] = test system: Rattus norvegicus; test: Antiamnesic activity against scopolamine-induced memory loss in Wistar rat assessed as latency time at 0.1 mg/kg, ip measured for 15 mins by passive avoidance step-down task test; type: functional; parameters: unit not given beside the values; conditions: route intraperitoneal
In short: (§1)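 Male Wistar rats (200-250 g), scopolamine 0.4 mg/kg ip to induce memory loss; test compound 0.1 mg/kg ip given together with scopolamine. Passive avoidance step-down task run in a rodent memory evaluator. Read-outs: basal latency (s) to reach the shock-free zone over trials I-III, memory latency (s) and number of mistakes, given as mean ± S.E.M.; p < 0.005 taken as significant.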

[4] = biological target: T1, Muscarinic acetylcholine receptor M1 (Rattus norvegicus, UniProt P08482); test: Displacement of [3H]QNB from muscarinic M1 receptor in Wistar rat brain cortex membrane after 2 hrs by liquid scintillation counting; type: cell membranes
T1 sequence (P08482 whole entry): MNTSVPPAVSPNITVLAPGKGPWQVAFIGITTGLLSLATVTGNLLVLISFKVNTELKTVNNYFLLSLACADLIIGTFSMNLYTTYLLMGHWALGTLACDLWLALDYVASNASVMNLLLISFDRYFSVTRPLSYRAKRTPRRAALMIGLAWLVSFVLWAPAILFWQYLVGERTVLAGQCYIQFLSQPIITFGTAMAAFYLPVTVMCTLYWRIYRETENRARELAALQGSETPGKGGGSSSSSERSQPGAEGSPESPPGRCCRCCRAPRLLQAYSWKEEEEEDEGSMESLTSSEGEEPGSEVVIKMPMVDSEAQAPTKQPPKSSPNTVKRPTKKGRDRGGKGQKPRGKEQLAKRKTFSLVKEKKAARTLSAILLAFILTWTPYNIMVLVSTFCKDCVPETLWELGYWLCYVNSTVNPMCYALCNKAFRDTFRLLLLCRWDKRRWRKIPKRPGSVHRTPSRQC

[5] = test system: Rattus norvegicus; test: Antiamnesic activity against scopolamine-induced memory loss in Wistar rat assessed as number of mistake done at 0.1 mg/kg, ip measured for 15 mins by passive avoidance step-down task test; type: functional; conditions: route intraperitoneal; in short: as §1
[6] = test system: Rattus norvegicus; test: Antiamnesic activity against scopolamine-induced memory loss in Wistar rat assessed as time taken to reach shock free zone at 0.1 mg/kg, ip measured for 15 mins by passive avoidance step-down task test; type: functional; parameters: unit not given beside the values; conditions: route intraperitoneal; in short: as §1

SMILES: CCN1C(=O)CSC1C1=CCCN(C)C1 (stereo unspecified)
- Activity [1]: Non-toxic
- Activity [2]: 45
- Activity [3]: 2
- IC50 [4]: 670 µM
- Ki [4]: 230 µM
- Activity [5]: 21
- Activity [6]: 4

SMILES: CN1CCC=C(C2SCC(=O)N2c2ccc(Cl)cc2)C1 (stereo unspecified)
- Activity [1]: Non-toxic
- Activity [2]: 42
- Activity [3]: 3
- IC50 [4]: 653 µM
- Ki [4]: 200 µM
- Activity [5]: 28
- Activity [6]: 3

SMILES: CN1CCC=C(C2SCC(=O)N2c2ccc(Nc3ccccc3)cc2)C1 (stereo unspecified)
- Activity [1]: Non-toxic
- Activity [2]: 14
- Activity [3]: 3
- IC50 [4]: 48 µM
- Ki [4]: 19 µM
- Activity [5]: 16
- Activity [6]: 5

SMILES: CN1CCC=C(C2SCC(=O)N2c2ccc(Br)cc2)C1 (stereo unspecified)
- Activity [1]: Non-toxic
- Activity [2]: 38
- Activity [3]: 3
- IC50 [4]: 536 µM
- Ki [4]: 122 µM
- Activity [5]: 29
- Activity [6]: 7

SMILES: CN1CCC=C(C2SCC(=O)N2c2cccc(O)c2)C1 (stereo unspecified)
- Activity [1]: Non-toxic
- Activity [2]: 22
- Activity [3]: 3
- IC50 [4]: 563 µM
- Ki [4]: 102 µM
- Activity [5]: 23
- Activity [6]: 6

SMILES: CN1CCC=C(C2SCC(=O)N2c2ccc(C(=O)O)cc2)C1 (stereo unspecified)
- Activity [1]: Non-toxic
- Activity [2]: 18
- Activity [3]: 4
- IC50 [4]: 74 µM
- Ki [4]: 37 µM
- Activity [5]: 14
- Activity [6]: 6

SMILES: CN1CCC=C(C2SCC(=O)N2c2ccc([N+](=O)[O-])cc2)C1 (stereo unspecified)
- Activity [1]: Non-toxic
- Activity [2]: 21
- Activity [3]: 4
- IC50 [4]: 158 µM
- Ki [4]: 43 µM
- Activity [5]: 25
- Activity [6]: 7

SMILES: CN1CCC=C(C2SCC(=O)N2Cc2ccccc2)C1 (stereo unspecified)
- Activity [1]: Non-toxic
- Activity [2]: 19
- Activity [3]: 4
- IC50 [4]: 789 µM
- Ki [4]: 149 µM
- Activity [5]: 30
- Activity [6]: 7

SMILES: CN1CCC=C(C2SCC(=O)N2c2ccccc2)C1 (stereo unspecified)
- Activity [1]: Non-toxic
- Activity [2]: 44
- Activity [3]: 4
- IC50 [4]: 886 µM
- Ki [4]: 105 µM
- Activity [5]: 32
- Activity [6]: 8

SMILES: CC(C)N1C(=O)CSC1C1=CCCN(C)C1 (stereo unspecified)
- Activity [1]: Non-toxic
- Activity [2]: 35
- Activity [3]: 3
- IC50 [4]: 579 µM
- Ki [4]: 97 µM
- Activity [5]: 30
- Activity [6]: 8

SMILES: CCCCCCN1C(=O)CSC1C1=CCCN(C)C1 (stereo unspecified)
- Activity [1]: Non-toxic
- Activity [2]: 30
- Activity [3]: 4
- IC50 [4]: 632 µM
- Ki [4]: 110 µM
- Activity [5]: 21
- Activity [6]: 7

SMILES: CCCCN1C(=O)CSC1C1=CCCN(C)C1 (stereo unspecified)
- Activity [1]: Non-toxic
- Activity [2]: 17
- Activity [3]: 4
- IC50 [4]: 68 µM
- Ki [4]: 32 µM
- Activity [5]: 12
- Activity [6]: 5

SMILES: Cc1ccc(N2C(=O)CSC2C2=CCCN(C)C2)c([N+](=O)[O-])c1 (stereo unspecified)
- Activity [1]: Non-toxic
- Activity [2]: 40
- Activity [3]: 3
- IC50 [4]: 626 µM
- Ki [4]: 125 µM
- Activity [5]: 25
- Activity [6]: 5
